Measurements reported in ChEMBL document CHEMBL1132997, “Bis(phenazine-1-carboxamides): structure-activity relationships for a new class of dual topoisomerase I/II-directed anticancer drugs” (J Med Chem, 2000).

Tests used:
[1] = test system: SK-OV-3; test: 50% inhibition of cell growth against SKOV-3 cell line; assay type: functional; settings: Homo sapiens
Summary of the method: (§1)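 Tested in the NCI human tumour cell line panel. GI50 (nM) is the drug concentration inhibiting cell growth to 50% of controls. The panel mean ("Mid") is the average GI50 over the whole cell line panel.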

[2] = The average concentration resulting in inhibition of cell growth to 50% whole cell line panel; assay type: functional; summary of the method: as §1
[3] = test system: NCI/ADR-RES; test: 50% inhibition of cell growth against NCI/ADRcell line; assay type: functional; settings: Homo sapiens; summary of the method: as §1
[4] = test system: CAKI-1; test: 50% inhibition of cell growth against CAK1 cell line; assay type: functional; settings: Homo sapiens; summary of the method: as §1
[5] = test system: HT-29; test: 50% inhibition of cell growth against HT-29 cell line; assay type: functional; settings: Homo sapiens; summary of the method: as §1
[6] = test system: MCF7; test: 50% inhibition of cell growth against MCF-7 cell line; assay type: functional; settings: Homo sapiens; summary of the method: as §1
[7] = test system: HCT-116; test: 50% inhibition of cell growth against HCT116 cell line; assay type: functional; settings: Homo sapiens; summary of the method: as §1
[8] = test system: Lewis lung carcinoma cell line; test: Inhibitory activity against Murine Lewis lung carcinoma cells; assay type: functional, cell-based; settings: Mus musculus
Summary of the method: (§2)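 Growth inhibition in microculture with drug present throughout. Seeding was 4.5 × 10³ P388, 10³ Lewis lung or 3.75 × 10³ wild-type Jurkat cells per well. Exposure was 3 days for P388 and 4 days for the others. IC50 (nM) is the drug concentration reducing cell number to 50% of control cultures. Each value averages at least two independent duplicate determinations; CV 15–22%.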

[9] = test system: Jurkat; test: Inhibitory activity against wild-type human Jurkat leukemia cells; assay type: functional, cell-based; summary of the method: as §2
[10] = test system: P388; test: Inhibitory activity against Murine P388 leukemia cells; assay type: functional, cell-based; settings: Mus musculus; summary of the method: as §2

| Compound | GI50 [1] | GI50 [2] | GI50 [3] | GI50 [4] | GI50 [5] | GI50 [6] | GI50 [7] | IC50 [8] | IC50 [9] | IC50 [10] |
| --- | --- | --- | --- | --- | --- | --- | --- | --- | --- | --- |
| CN(CCCNC(=O)c1c(Cl)ccc2nc3ccccc3nc12)CCCNC(=O)c1c(Cl)ccc2nc3ccccc3nc12 | 88000 nM | 5750 nM | > 100000 nM | 34000 nM | 135 nM | 4070 nM | 285 nM | 8370 nM | 2370 nM | 12000 nM |
| CN(CCCNC(=O)c1cccc2nc3ccccc3nc12)CCCNC(=O)c1cccc2nc3ccccc3nc12 | 850 nM | 210 nM | 1050 nM | 225 nM | 44 nM | 120 nM | 16 nM | 107 nM | 173 nM | 520 nM |
| Cc1ccc(C)c2nc3c(C(=O)NCCCN(C)CCCNC(=O)c4cccc5nc6c(C)ccc(C)c6nc45)cccc3nc12 | 74 nM | 34 nM | 35 nM | < 10 nM | < 10 nM | < 10 nM | < 10 nM | 5.3 nM | 21 nM | 26 nM |
| CN(CCCNC(=O)c1cccc2nc3ccc(Cl)cc3nc12)CCCNC(=O)c1cccc2nc3ccc(Cl)cc3nc12 | 1880 nM | 70 nM | 240 nM | 62 nM | < 10 nM | < 10 nM | < 10 nM | 44 nM | 42 nM | 97 nM |
| CN(CCCNC(=O)c1cccc2nc3cccc(F)c3nc12)CCCNC(=O)c1cccc2nc3cccc(F)c3nc12 | 14000 nM | 1320 nM | 7450 nM | 1730 nM | 400 nM | 460 nM | 225 nM | 120 nM | 177 nM | 294 nM |
| CN(CCCNC(=O)c1cccc2nc3cccc(Cl)c3nc12)CCCNC(=O)c1cccc2nc3cccc(Cl)c3nc12 | 790 nM | 93 nM | 350 nM | 15 nM | 70 nM | 35 nM | < 10 nM | 8.8 nM | 14 nM | 39 nM |
| Cc1ccc2nc3cccc(C(=O)NCCCN(C)CCCNC(=O)c4cccc5nc6ccc(C)cc6nc45)c3nc2c1 | 11000 nM | 290 nM | 1570 nM | 240 nM | 90 nM | 330 nM | 325 nM | 108 nM | 148 nM | 690 nM |
| CN(CCCNC(=O)c1cccc2nc3cccc(Oc4ccccc4)c3nc12)CCCNC(=O)c1cccc2nc3cccc(Oc4ccccc4)c3nc12 | 11000 nM | 3160 nM | 1630 nM | 5360 nM | 1790 nM | 3480 nM | 1770 nM | 1310 nM | 1250 nM | 3450 nM |
| Cc1cccc2nc3cccc(C(=O)NCCCN(C)CCCNC(=O)c4cccc5nc6cccc(C)c6nc45)c3nc12 | 220 nM | 20 nM | 19 nM | < 10 nM | < 10 nM | < 10 nM | < 10 nM | 1.6 nM | 5.7 nM | 15 nM |
| Cc1cccc2nc3c(C(=O)NCCCN(C)CCCNC(=O)c4cccc5nc6c(C)cccc6nc45)cccc3nc12 | 12000 nM | 740 nM | 920 nM | 370 nM | 270 nM | 480 nM | 63 nM | 46 nM | 172 nM | 584 nM |
| CN(CCCNC(=O)c1cccc2nc3cccc(N(C)C)c3nc12)CCCNC(=O)c1cccc2nc3cccc(N(C)C)c3nc12 | 10000 nM | 2510 nM | 11000 nM | 2910 nM | 530 nM | 1820 nM | 430 nM | 310 nM | 695 nM | 2280 nM |
| COc1ccc2nc3c(C(=O)NCCCN(C)CCCNC(=O)c4cccc5nc6cc(OC)ccc6nc45)cccc3nc2c1 | 9660 nM | 4170 nM | 20000 nM | 3020 nM | 93 nM | 2000 nM | 37 nM | 64 nM | 195 nM | 600 nM |
| Cc1ccc(Cl)c2nc3cccc(C(=O)NCCCN(C)CCCNC(=O)c4cccc5nc6c(Cl)ccc(C)c6nc45)c3nc12 | 2030 nM | 50 nM | 50 nM | < 10 nM | 40 nM | < 10 nM | < 10 nM | 5.2 nM | 9.8 nM | 29 nM |
| CN(CCCNC(=O)c1cccc2nc3cc(Cl)ccc3nc12)CCCNC(=O)c1cccc2nc3cc(Cl)ccc3nc12 | 1960 nM | 560 nM | 1140 nM | 530 nM | 80 nM | 330 nM | 35 nM | 83 nM | 249 nM | 2960 nM |
| COc1cccc2nc3cccc(C(=O)NCCCN(C)CCCNC(=O)c4cccc5nc6cccc(OC)c6nc45)c3nc12 | 1560 nM | 575 nM | 21000 nM | 1420 nM | 35 nM | 47 nM | < 10 nM | 160 nM | 124 nM | 815 nM |
| CN(CCCNC(=O)c1cccc2nc3ccc4ccccc4c3nc12)CCCNC(=O)c1cccc2nc3ccc4ccccc4c3nc12 | – | – | – | – | – | – | – | 3.2 nM | 9 nM | 24 nM |
| Cc1cc(C(=O)NCCCN(C)CCCNC(=O)c2cc(C)cc3nc4ccccc4nc23)c2nc3ccccc3nc2c1 | 12000 nM | 725 nM | 5730 nM | 170 nM | 130 nM | 310 nM | 470 nM | 48 nM | 208 nM | 472 nM |
| CN(CCCNC(=O)c1cc(Cl)cc2nc3ccccc3nc12)CCCNC(=O)c1cc(Cl)cc2nc3ccccc3nc12 | 1460 nM | 180 nM | 125 nM | 1170 nM | < 10 nM | 110 nM | 18 nM | 12 nM | 74 nM | 204 nM |
| CN(CCCNC(=O)c1cccc2nc3c(ccc4ccccc43)nc12)CCCNC(=O)c1cccc2nc3c(ccc4ccccc43)nc12 | – | – | – | – | – | – | – | 410 nM | 290 nM | 450 nM |
| CN(CCCNC(=O)c1cccc2nc3c(Cl)cccc3nc12)CCCNC(=O)c1cccc2nc3c(Cl)cccc3nc12 | – | – | – | – | – | – | – | 151 nM | 209 nM | 7740 nM |
| COc1ccc2nc3cccc(C(=O)NCCCN(C)CCCNC(=O)c4cccc5nc6ccc(OC)cc6nc45)c3nc2c1 | 800 nM | 72 nM | 1210 nM | 82 nM | < 10 nM | < 10 nM | < 10 nM | 24 nM | 30 nM | 75 nM |
| Cc1ccc(C(=O)NCCCN(C)CCCNC(=O)c2ccc(C)c3nc4ccccc4nc23)c2nc3ccccc3nc12 | – | – | – | – | – | – | – | 26 nM | 102 nM | 375 nM |
| Cc1ccc2nc3c(C(=O)NCCCN(C)CCCNC(=O)c4cccc5nc6cc(C)ccc6nc45)cccc3nc2c1 | 5840 nM | 600 nM | 2660 nM | 430 nM | 235 nM | 550 nM | 455 nM | 72 nM | 280 nM | 623 nM |
